Hits are enriched below; roughly 9.8% of the tested compounds scored in any of these assays.
PMI act satM6P: activators of human phosphomannose isomerase at near-saturating mannose 6-phosphate. P34949. coupled PMI enzyme assay, resazurin fluorescence, 20 min; active compounds read high; 1 = untreated enzyme, 0 = substrate-free blank. activation factor at 20 µM. 190,000 compounds, 0.34% hits. AID 1216;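 active = activation factor of 2 or more at 20 µM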
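Test system: human phosphomannose isomerase with PGI, G6PDH, diaphorase coupling enzymes; Amount: PMI at 15 ng/mL final; Reagent: Mannose-6-phosphate 1.0 mM (near-saturating) plus 0.22 mM NADP+; Timing: 20 min, room temperature; Technique: resorufin fluorescence at Ex 544/Em 590 nm; Dosing: 20 µM single dose.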
Rad51 HR inh: Rad51 (human) homologous recombination inhibition. Q06609. hRad51 DNA strand exchange, fluorescence dequenching. inhibition, % at 10 µM. 200,000 compounds, 0.085% hits;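 active = inhibition above 40% at the single screening dose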;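 note: 0% = DMSO control wells and 100% = blanks with heterologous ssDNA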
Target sequence (Q06609 whole entry, looked up): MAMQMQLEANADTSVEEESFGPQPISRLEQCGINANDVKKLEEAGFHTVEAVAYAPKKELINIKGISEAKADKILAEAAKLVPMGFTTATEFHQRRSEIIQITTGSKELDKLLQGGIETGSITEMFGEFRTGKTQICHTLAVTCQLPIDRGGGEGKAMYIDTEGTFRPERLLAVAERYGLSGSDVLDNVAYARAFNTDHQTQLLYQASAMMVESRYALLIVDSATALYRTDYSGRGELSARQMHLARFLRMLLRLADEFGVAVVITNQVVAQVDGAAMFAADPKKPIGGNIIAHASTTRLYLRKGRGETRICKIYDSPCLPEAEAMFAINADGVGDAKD
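Test system – preformed human Rad51 ssDNA filaments · Reagent – Donor/quencher-labelled 47-bp dsDNA substrate · Incubation – 37 °C 15-min filament assembly, 30-min compound preincubation, 15-min exchange · Signal – FRET fluorescence dequenching, excitation 485 nm, emission 520 nm · Read-out – percent inhibition from fluorescence, normalised to plate control and blank means · Benchmarks – plate control and blank wells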
PMI act: phosphomannose isomerase (human) activation; activation factor at 20 µM; purified human PMI, coupled resazurin fluorescence, 20 min; active compounds read high; 1 = vehicle control, 0 substrate-free wells; 190,000 compounds, 0.005% hits; P34949;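 active = activation factor of 2 or more at 20 µM, relative to plate controls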
Calpain2 inh: blocks pig calpain II enzyme activity. purified calpain II, fluorogenic peptide substrate, 30 min. inhibition, % at 16 µM. 220,000 compounds, 0.37% hits;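 active = inhibition above about 50%, limit read from the data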
WT yeast gro inh: growth inhibition of WT yeast, mitochondrial fusion screen | 190,000 compounds, 2.1% hits | inhibition, % at 10 µM | mitochondrial fusion phenotypic screen, WT strain; in the data active = inhibition above about 58%; tested in S. cerevisiae
Lmaj promast: reduces viability of Leishmania major promastigotes; AID 1063; 200,000 compounds, 9% hits; inhibition, % at 10 µM; resazurin fluorescence viability; in the data active = inhibition above about 50%;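 note: promastigotes grown with compound for 44 hours at 28 °C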
* = called active by the depositor; i = inactive; . = not tested or not shown.

SMILES	PMI act satM6P	Rad51 HR inh	PMI act	Calpain2 inh	WT yeast gro inh	Lmaj promast
COc1c(C)cc(C(=O)C2CCCN(C3CCOCC3)C2)cc1C (stereo not given)	0.9	.	0.9	5	-7	97*
CCC(C#N)(CC)P(=S)(c1ccccc1)c1ccccc1	1	5	1	26	52	100*
O=C1NC(=O)C(=Cc2ccc(Oc3ccc([N+](=O)[O-])cc3)cc2)C(=O)N1	1.1	19	1.1	29	-30	10
CCCCCn1c(=O)c(C(=O)Nc2nc3ccccc3[nH]2)c(O)c2ccccc21	.	0	.	-18	.	.
O=C(CN1CC=C(c2ccccc2)CC1)Nc1cc(Cl)ccc1Cl	1.1	4	1.1	9	24	55*
CN(C)c1ccc(/C=C2/C(=N\O)C3CCN2CC3)cc1	.	21	.	-8	.	.
Cc1ccc(/C=C2\C(=O)NC(=S)N(c3ccc(F)cc3)C2=O)s1	2.1*	9	1.6	-29	25	100*
CN1CCN(c2ccc([N+](=O)[O-])c(NCc3ccco3)c2)CC1	0.8	-1	1	-11	-6	100*
CN1C(=O)C(=Cc2ccccc2OCc2ccccc2Cl)C(=O)N(C)C1=O	1.1	7	1	-16	-22	66*
COc1ccc(OCC(=O)N2CCN(Cc3ccc4c(c3)OCO4)CC2)cc1	1	.	1	5	-4	64*
O=c1[nH]c(=O)n(-c2ccccc2)c(O)c1/C=C1/C(c2ccccc2)=Nc2ccccc21	1.1	-1	1.1	-14	51	79*
CC1CCN(CC(=O)c2ccccc2Cl)CC1	2*	-6	1.5	-11	-13	-9
CCCCCCn1c(N)c(C(=O)NCCN2CCOCC2)c2nc3ccccc3nc21	0.8	-5	0.7	i	86*	0
CCOC(=O)C(O)(c1ccc(NC(=O)Oc2ccccc2)cc1)C(F)(F)F (stereo not given)	1	11	1.1	-7	-15	0
CCN(CC)P(=O)(NC(=O)c1cccn1C)N(CC)CC	1.1	20	1.2	-30	-8	-5
CCOc1cccc(OCC)c2c(C)[n+](CC3CCCO3)c(C)c1-2 (stereo not given)	2*	-4	1.6	-120	16	93*
CC(=O)OC1(Cc2ccccc2)CN2CCC1c1ccccc12 (stereo not given)	1	-2	1	-9	4	63*
O=C(C(=O)N1CCOCC1)c1cn(Cc2ccc(F)cc2)c2ccccc12	.	.	.	-13	.	.
O=C1NC(=O)C2(Cc3c(nc4ccccn4c3=O)N3CCCCCC32)C(=O)N1Cc1ccccc1 (stereo not given)	0.9	2	0.9	-76	15	97*
CCN(c1ccc(C(O)(C(=O)OC)C(F)(F)F)cc1)S(=O)(=O)c1ccccc1 (stereo not given)	0.9	-7	0.9	-22	8	99*
CCOC(=O)c1c(-n2c(C)cc(C=C3C(=O)NC(=S)NC3=O)c2C)sc2c1CCCC2	1.8	0	1.5	-332	78*	100*
CC1CN=C(Nc2ccc(F)c(Cl)c2)S1 (stereo not given)	.	-13	.	20	.	.
COc1ccc(C(=O)C2CCCN(Cc3cnc(C)s3)C2)c(OC)c1 (stereo not given)	1	-143	0.9	25	2	87*
COc1ccc(N2C(=O)NC(=O)/C(=C\c3ccc([N+](=O)[O-])s3)C2=O)cc1	1.5	-8	1.4	25	18	97*
O=c1cccc2n1CC1CC2CN(S(=O)(=O)c2ccc(F)cc2)C1 (stereo not given)	0.9	-3	0.9	-10	22	-5
SMILES	PMI act satM6P	Rad51 HR inh	PMI act	Calpain2 inh	WT yeast gro inh	Lmaj promast
O=C1C2CCN(CC2)C1Cc1ccc(OCc2ccccc2)cc1 (stereo not given)	1	12	1	12	22	100*
CNC(=O)OCCc1n(C)cc[n+]1C	0.8	-1	0.8	-2	-13	-2
CCOC(=O)Cn1cc([N+](=O)[O-])nc1[N+](=O)[O-]	0.6	5	0.9	13	-4	99*
COc1ccccc1CC1C(=O)C2CCN1CC2 (stereo not given)	1	10	1.1	12	6	2
CCOC(=O)c1cc(CC)sc1/N=C/C1C(=O)NC(=S)NC1=O	2.3*	-82	1.8	-4	2	-2
COc1ccc(OC)c(-n2c(O)c(/C=C3\C(C)=Nc4ccccc43)c(=O)[nH]c2=O)c1	.	-37	.	-30	.	.
COc1cccc(CCNCc2c(F)cccc2F)c1	1	4	1	-22	-13	16
O=c1cccc2n1C[C@H]1C[C@@H]2CN2CCCC[C@@H]12	.	22	.	1	.	.
CN1C(=O)/C(=C/c2cccn2-c2ccc3ccccc3c2)C(=O)NC1=S	1.3	17	1	-81	27	100*
Cc1cc(C)cc(N2C(=O)NC(=O)/C(=C\c3cccn3-c3ccc(Cl)cc3)C2=O)c1	1	1	1	-39	-14	92*
CCOC(=O)C1=C(NC(=S)NC(=O)c2ccccc2)c2ccccc2CC12CCCC2	0.9	2	0.7	36	73*	13
COc1cc(C(=O)Nc2ccc(Br)cc2C(=O)c2ccccc2Cl)cc(OC)c1OC	0.9	.	0.8	-26	1	51*
CN1Cc2c(c(C#N)c(N)n(C)c2=S)CC1(C)C	0.8	-100	1.3	-75	-9	-3
CC1CCCN(c2ccc(C(=O)N3CCC4(CC3)OCCO4)cc2[N+](=O)[O-])C1 (stereo not given)	1	-7	1	40	27	-3
CCOC(=O)c1c(NC(=O)c2c(N)n(CCCOC)c3nc4ccccc4nc23)sc2c1CCCC2	0.8	.	0.7	-135	-15	-6
C=CCSc1nc2c(c(-c3ccsc3)c1C#N)CN(C)CC2	.	.	.	-37	.	.
CCN1/C(=C\C=C\C2=[N+](CC)c3ccccc3C2(C)C)C(C)(C)c2ccccc21	1.2	.	1	30	89	99*
CCCCCn1c(N)c(C(=O)NCCN2CCOCC2)c2nc3ccccc3nc21	0.5	-2	0.7	i	11	21
O=C1OCc2cc(N=Nc3c(O)[nH]c(=O)[nH]c3=O)ccc21	.	5	.	-22	.	.
CC(=O)c1cn(Cc2ccccc2C#N)c2ccccc12	0.9	4	0.9	12	-4	-3

Screening results from PubChem BioAssay.
